Test results published in ChEMBL document CHEMBL3526139, “Clinical pharmacokinetics, metabolism, and drug-drug interaction of carfilzomib” (Drug Metab Dispos, 2013).

How the values were obtained:
[1] = AUC infinity in human patient with relapsed solid tumor at 20 mg/m'2, iv administered over 2 to 10 mins on days 1, 2, 8, 9, 15 and 16 of 28-day cycle measured on day 1 of cycle 1 by LC-MS/MS analysis; type: ADME, organism-based; set-up: route intravenous, time infinity; settings: plasma
Outline: (§1)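 Patients with relapsed solid tumors (n=3) received carfilzomib IV at 20 mg/m2. Plasma was sampled on Days 1 and 16 of Cycle 1 before dosing, at end of administration, and at 5, 15, 30 min and 1, 2, 4 h after. Samples underwent solid phase extraction and LC-MS/MS with d10-carfilzomib internal standard over 0.100–200 ng/mL. Parameters were derived noncompartmentally (constant IV infusion model) from actual elapsed time from infusion start.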

[2] = target: CYP3A (Homo sapiens, UniProt P08684+P20815+P24462+Q9HB55); experiment: Inhibition of CYP3A in human liver microsomes assessed as substrate metabolite formation using testosterone as substrate measured after 5 mins by LC-MS/MS analysis; type: ADME; settings: probe testosterone
Outline: (§2)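 Pooled HLM from 16 donors were incubated at 37°C in duplicate with carfilzomib 0.01–10 µM and probe substrate at about its Km. Substrates were phenacetin, amodiaquine, diclofenac, S-mephenytoin, dextromethorphan, testosterone and midazolam. Protein was 0.1 mg/mL, or 0.05 mg/mL with midazolam. Reactions ran 5 min without preincubation, then were quenched with acetonitrile. Metabolites were measured by LC-MS/MS relative to 0.5% acetonitrile controls.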

[3] = target: Cytochrome P450 3A (Homo sapiens, UniProt P08684+P20815+Q9HB55+P24462); experiment: Time-dependent inhibition of CYP3A in human liver microsomes assessed as testosterone 6-hydroxylation using testosterone as substrate measured after 25-fold diution by LC-MS/MS analysis in presence of NADPH; type: ADME
Outline: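 Pooled HLM (16 donors, mixed gender) preincubated in duplicate with carfilzomib 0, 0.5, 1, 3, 5 and 8 µM plus NADPH-generating system (1 mM NADP, 5 mM glucose-6-phosphate, 1 unit/mL G6PDH) for 0–30 min. Microsomal protein in preincubation: 2.5 mg/mL (testosterone) or 1.25 mg/mL (midazolam). Aliquots then diluted 25-fold into 50 mM potassium phosphate, 3 mM MgCl2, 1 mM EDTA, pH 7.4. Residual activity measured over 5 min with testosterone 200 µM or midazolam 40 µM plus NADPH-generating mixture, 37°C. KI and kinact derived.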

[4] = target: T1, Cytochrome P450 2C8 (Homo sapiens, UniProt P10632); experiment: Inhibition of CYP2C8 in human liver microsomes using amodiaquine as substrate after 5 mins by LC-MS/MS analysis; type: ADME; outline: as §2
T1 sequence (P10632 whole entry): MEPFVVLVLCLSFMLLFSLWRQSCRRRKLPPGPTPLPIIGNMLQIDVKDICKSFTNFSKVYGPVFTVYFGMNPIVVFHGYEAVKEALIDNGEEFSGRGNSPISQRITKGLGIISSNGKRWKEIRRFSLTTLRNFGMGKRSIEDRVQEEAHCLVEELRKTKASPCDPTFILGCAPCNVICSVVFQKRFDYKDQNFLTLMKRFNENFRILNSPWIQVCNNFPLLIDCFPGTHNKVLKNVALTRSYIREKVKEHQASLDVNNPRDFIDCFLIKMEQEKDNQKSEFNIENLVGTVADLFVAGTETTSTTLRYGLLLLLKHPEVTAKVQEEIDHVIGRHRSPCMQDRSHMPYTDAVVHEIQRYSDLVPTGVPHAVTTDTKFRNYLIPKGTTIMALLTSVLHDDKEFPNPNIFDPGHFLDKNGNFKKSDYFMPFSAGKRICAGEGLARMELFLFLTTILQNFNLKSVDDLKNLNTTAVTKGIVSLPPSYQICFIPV

[5] = target: T2, Cytochrome P450 2C9 (Homo sapiens, UniProt P11712); experiment: Drug metabolism in pooled human hepatocytes assessed as disapperance rate at 1 uM by LC-MS/MS analysis in presence of 10 uM CYP2C9 inhibitor sulfaphenazole
Target sequence in this assay (P11712 whole entry, looked up): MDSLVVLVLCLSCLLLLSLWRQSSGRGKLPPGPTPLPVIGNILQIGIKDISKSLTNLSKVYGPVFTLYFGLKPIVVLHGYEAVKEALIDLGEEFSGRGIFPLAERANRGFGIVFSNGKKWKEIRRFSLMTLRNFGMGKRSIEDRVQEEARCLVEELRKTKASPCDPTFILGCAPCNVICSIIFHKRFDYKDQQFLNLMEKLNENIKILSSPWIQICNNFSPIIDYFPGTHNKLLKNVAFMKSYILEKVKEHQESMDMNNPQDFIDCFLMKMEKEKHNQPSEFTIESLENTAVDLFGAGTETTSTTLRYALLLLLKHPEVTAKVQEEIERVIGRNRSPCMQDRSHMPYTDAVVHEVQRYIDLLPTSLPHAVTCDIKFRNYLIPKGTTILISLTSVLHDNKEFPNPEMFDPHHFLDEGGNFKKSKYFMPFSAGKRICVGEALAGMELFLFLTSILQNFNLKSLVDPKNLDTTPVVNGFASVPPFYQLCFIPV

[6] = system: CYP3A; experiment: Decrease in CYP3A gene expression in human hepatocytes at 2.5 uM after 3 days by qPCR analysis; type: ADME, cell-based, Hepatocyte
Outline: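 Hepatocytes were treated 3 days with carfilzomib (0.1–2.5 µM) or 0.08% DMSO, renewed daily. CYP3A mRNA was measured in 3 donors and CYP1A2 mRNA in one additional donor, both by qPCR. Values are triplicate means relative to DMSO.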

[7] = Half life in human patient with relapsed solid tumor at 20 mg/m'2, iv administered on days 1, 2, 8, 9, 15 and 16 of 28-day cycle over 2 to 10 mins measured on day 16 of cycle 1 by LC-MS/MS analysis; type: ADME, organism-based; settings: in vivo; outline: as §1
[8] = Drug excretion in urine of iv dosed human patient with relapsed and refractory hematological malignancies assessed as morpholino-hPhe-Leu-Phe-Leu-diol metabolite formation administered on days 1, 2, 8, 9, 15 and 16 of 28-day cycle over 2 to 10 mins by LC-MS/MS analysis; type: ADME, organism-based; settings: in vivo
[9] = target: Cytochrome P450 2C19 (Homo sapiens, UniProt P33261); experiment: Inhibition of CYP2C19 in human liver microsomes using S-mephenytoin as substrate after 5 mins by LC-MS/MS analysis; type: ADME; outline: as §2
Sequence of Cytochrome P450 2C19 (P33261 whole entry): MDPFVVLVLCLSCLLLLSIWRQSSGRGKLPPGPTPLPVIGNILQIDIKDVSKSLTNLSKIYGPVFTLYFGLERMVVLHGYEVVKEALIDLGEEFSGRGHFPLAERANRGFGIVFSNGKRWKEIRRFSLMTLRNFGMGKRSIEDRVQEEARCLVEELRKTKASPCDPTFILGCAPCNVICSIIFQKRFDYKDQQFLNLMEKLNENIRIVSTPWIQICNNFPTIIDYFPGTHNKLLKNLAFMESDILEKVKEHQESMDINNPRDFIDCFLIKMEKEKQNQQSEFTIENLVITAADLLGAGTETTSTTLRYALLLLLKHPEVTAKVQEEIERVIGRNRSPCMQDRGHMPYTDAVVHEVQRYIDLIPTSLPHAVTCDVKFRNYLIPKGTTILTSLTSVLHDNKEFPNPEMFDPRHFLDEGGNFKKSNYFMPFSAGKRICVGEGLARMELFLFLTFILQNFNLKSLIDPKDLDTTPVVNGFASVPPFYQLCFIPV

[10] = target: T2, Cytochrome P450 2C9; experiment: Inhibition of CYP2C9 in human liver microsomes using diclofenac as substrate after 5 mins by LC-MS/MS analysis; type: ADME; outline: as §2
Target sequence in this assay (P11712 whole entry): as the sequence (P11712 whole entry, looked up) above

[11] = Plasma protein binding in iv dosed human multiple myeloma patient at 15 mg/m'2 in first cycle and escalated to 20 mg/m'2 thereafter administered on days 1, 2, 8, 9, 15 and 16 of 28-day cycle over 2 to 10 mins by LC-MS/MS analysis; type: ADME, organism-based; settings: read-out: PPB (converted)
Outline: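 Plasma taken at end of administration and 5 min after, on Days 1 and 15 of Cycle 1 and Day 15 of Cycle 2, was dialyzed 6 h at 37°C against pH 7.4 sodium phosphate buffer by rapid equilibrium dialysis. Samples were matrix-matched, extracted by acetonitrile precipitation and quantified by LC-MS/MS.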

[12] = Drug excretion in urine of human multiple myeloma patient with normal renal function at 15 mg/m'2, iv on days 1, 2, 8, 9, 15 and 16 of 28-day cycle over 2 to 10 mins by LC-MS/MS analysis relative to total drug dose; type: ADME, organism-based; settings: read-out: Drug excretion
Outline: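 Urine was collected 0–5 h and 5–24 h after dosing on Cycle 1 Day 1, with acetonitrile added at 25% of sample volume. Carfilzomib and metabolites were quantified by LC-MS/MS (carfilzomib and M15 4.00–2000 ng/mL, M14 10.0–5000 ng/mL) and expressed as percent of dose.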

[13] = Drug excretion in urine of iv dosed human patient with relapsed and refractory hematological malignancies assessed as morpholino-hPhe metabolite formation administered on days 1, 2, 8, 9, 15 and 16 of 28-day cycle over 2 to 10 mins by LC-MS/MS analysis; type: ADME, organism-based; settings: in vivo

AUC(0-inf) [1]: 238 ng·h/mL | IC50 at 5 min [2]: > 10 µM | inhibition (INH) [3]: Active | IC50 [4]: > 10 µM | Drug metabolism [5]: 0.0073 min⁻¹ | inhibition at 72 h, 2.5 µM [6]: > 95% | half-life [7]: 1.1 h | Drug excretion [8]: metabolite_detected | IC50 [9]: > 10 µM | IC50 [10]: > 10 µM | fraction unbound [11]: 0.024 | dose excreted [12]: < 1% | Drug excretion [13]: metabolite_detected
Compound: CC(C)C[C@H](NC(=O)[C@H](CCc1ccccc1)NC(=O)CN1CCOCC1)C(=O)N[C@@H](Cc1ccccc1)C(=O)N[C@@H](CC(C)C)C(=O)[C@@]1(C)CO1 [CARFILZOMIB]
